Data reported in ChEMBL document CHEMBL4261600 (Eur J Med Chem, 2018).

Tests used:
[1] = Tmax in beagle dog at 10 mg/kg, po by LC-MS/MS analysis; assay type: ADME, organism-based, Canis lupus familiaris; details: in vivo
[2] = AUC (0 to t) in mouse at 3 mg/kg, iv by LC-MS/MS analysis; assay type: ADME, organism-based; details: in vivo
Method in brief: (§1)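 Non-compartmental PK. Male SD rats 190-210 g, mice and beagle dogs acclimatized one week, fasted 12 h with water, split into iv and po groups (mice 48, rats 6, dogs 6). iv 3/3/2 mg/kg (mice/rats/dogs); po 10/20/10 mg/kg; vehicle DMSO in 5% glucose water. Blood at 2 or 5 to 720 min; plasma protein-precipitated with methanol, caffeine internal standard, LC-MS/MS.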

[3] = molecular target: Fibroblast growth factor receptor 3 (Homo sapiens) (UniProt P22607); experiment: Binding affinity to wild-type human partial length FGFR3 (R442 to S771 residues) expressed in bacterial expression system assessed as remaining unbound target protein level at 1000 nM by Kinomescan method relative to control
[4] = molecular target: Dual specificity mitogen-activated protein kinase kinase 7 (Homo sapiens) (UniProt O14733); experiment: Binding affinity to wild-type human full length MKK7 (M1 to R419 residues) expressed in mammalian expression system assessed as remaining unbound target protein level at 1000 nM by Kinomescan method relative to control
Method in brief: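 Single-point competition binding screen across a panel of 468 kinases and mutants, with the inhibitor at 1 μM. Binding is read out as percent of a DMSO control, and targets below 1 percent control were classed as strong binders.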

[5] = molecular target: Serine/threonine-protein kinase LATS1 (Homo sapiens) (UniProt O95835); experiment: Binding affinity to wild-type human partial length LATS1 (Q678 to V1130 residues) expressed in bacterial expression system assessed as remaining unbound target protein level at 1000 nM by Kinomescan method relative to control
[6] = tested on: Phosphatidylinositol 4,5-bisphosphate 3-kinase catalytic subunit alpha isoform (Homo sapiens), P42336 [E542K]; experiment: Binding affinity to human partial length PIK3CA E542K mutant (R108 to N1068 residues) expressed in mammalian expression system assessed as remaining unbound target protein level at 1000 nM by Kinomescan method relative to control
Method in brief: (§2)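 KINOMEscan competition-binding profiling across the panel of 468 kinases and mutants, with inhibitor tested at 1 μM. Binding is expressed as percent of control, with DMSO as the reference control.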

[7] = Half life in beagle dog at 10 mg/kg, po by LC-MS/MS analysis; assay type: ADME, organism-based, Canis lupus familiaris; details: in vivo
[8] = Clearance in Sprague-Dawley rat at 3 mg/kg, iv by LC-MS/MS analysis; assay type: ADME, organism-based; details: in vivo
[9] = molecular target: BMP-2-inducible protein kinase (Homo sapiens) (UniProt Q9NSY1); experiment: Binding affinity to wild-type human partial length BIKE (S34 to N329 residues) expressed in bacterial expression system assessed as remaining unbound target protein level at 1000 nM by Kinomescan method relative to control
Method in brief: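 Profiled in a KINOMEscan binding panel with the inhibitor at a single concentration of 1 μM. Binding to each kinase was read out as percent of control, relative to a DMSO control. Strong binders were defined as those with a percent control value below 1.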

COLO 205 = experiment: Antiproliferative activity against human COLO205 cells after 72 hrs by Celltiter-Glo assay; assay type: functional; details: COLO 205, 72 h
Method in brief: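 Cells seeded at 3000/well in 96-well plates, exposed to serially diluted compound for 72 h at 37 °C, 5% CO2. Viability read by CellTiter-Glo luminescence and normalized to DMSO control. GI50 derived from curve fit, mean of three independent measurements. Culture media: DMEM/10% FBS for adherent lines; IMDM for MV4-11 and MEC-1/2; RPMI 1640 for suspension lines and CHL.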

[10] = molecular target: Hormonally up-regulated neu tumor-associated kinase (Homo sapiens) (UniProt P57058); experiment: Binding affinity to wild-type human partial length HUNK (A31 to K354 residues) expressed in bacterial expression system assessed as remaining unbound target protein level at 1000 nM by Kinomescan method relative to control
Method in brief: (§3)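 KINOMEscan binding panel of 468 kinases/mutants. Inhibitor was tested at a single concentration of 1 μM. Binding is reported as percent of control, defined relative to a DMSO control.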

[11] = Clearance in mouse at 3 mg/kg, iv by LC-MS/MS analysis; assay type: ADME, organism-based; details: in vivo
[12] = MRT (0 to infinity) in beagle dog at 2 mg/kg, iv by LC-MS/MS analysis; assay type: ADME, organism-based, Canis lupus familiaris; details: in vivo
[13] = molecular target: Tyrosine-protein kinase Mer (Homo sapiens) (UniProt Q12866); experiment: Binding affinity to wild-type human partial length MERTK (R557 to L884 residues) expressed in bacterial expression system assessed as remaining unbound target protein level at 1000 nM by Kinomescan method relative to control; method in brief: as §3
[14] = molecular target: Phosphatidylinositol 4-phosphate 3-kinase C2 domain-containing subunit beta (Homo sapiens) (UniProt O00750); experiment: Binding affinity to wild-type human partial length PIK3C2B (M1 to L1634 residues) expressed in mammalian expression system assessed as remaining unbound target protein level at 1000 nM by Kinomescan method relative to control
[15] = tested on: Epidermal growth factor receptor (Homo sapiens), P00533 [UNDEFINED MUTATION]; experiment: Binding affinity to human partial length EGFR L747-E749del/A750P mutant expressed in bacterial expression system assessed as remaining unbound target protein level at 1000 nM by Kinomescan method relative to control; method in brief: as §2
[16] = molecular target: Serine/threonine-protein kinase Nek10 (Homo sapiens) (UniProt Q6ZWH5); experiment: Binding affinity to wild-type human partial length NEK10 (L488 to R809 residues) expressed in mammalian expression system assessed as remaining unbound target protein level at 1000 nM by Kinomescan method relative to control
[17] = molecular target: Ephrin type-B receptor 6 (Homo sapiens) (UniProt O15197); experiment: Binding affinity to wild-type human partial length EPHB6 (Q634 to P948 residues) expressed in mammalian expression system assessed as remaining unbound target protein level at 1000 nM by Kinomescan method relative to control
[18] = MRT (0 to infinity) in beagle dog at 10 mg/kg, po by LC-MS/MS analysis; assay type: ADME, organism-based, Canis lupus familiaris; details: in vivo
[19] = molecular target: Serine/threonine-protein kinase DCLK3 (Homo sapiens) (UniProt Q9C098); experiment: Binding affinity to wild-type human partial length DCAMKL3 (E140 to V628 residues) expressed in bacterial expression system assessed as remaining unbound target protein level at 1000 nM by Kinomescan method relative to control
[20] = molecular target: Tyrosine-protein kinase JAK1 (Homo sapiens) (UniProt P23458); experiment: Binding affinity to wild-type human partial length JAK1 JH1 catalytic domain (V856 to K1154 residues) expressed in bacterial expression system assessed as remaining unbound target protein level at 1000 nM by Kinomescan method relative to control; method in brief: as §3
[21] = molecular target: Epidermal growth factor receptor (Homo sapiens) (UniProt P00533); experiment: Binding affinity to human partial length EGFR S752-I759del mutant expressed in bacterial expression system assessed as remaining unbound target protein level at 1000 nM by Kinomescan method relative to control; method in brief: as §2
Canis familiaris = experiment: AUC (0 to infinity) in beagle dog at 10 mg/kg, po by LC-MS/MS analysis; assay type: ADME, organism-based, Canis lupus familiaris; parameters: dose 10 mg/kg, time infinity, route oral; details: in vivo; method in brief: as §1

Chain of Tyrosine-protein kinase JAK1 (Homo sapiens) (P23458 whole entry, the tested form may be a part): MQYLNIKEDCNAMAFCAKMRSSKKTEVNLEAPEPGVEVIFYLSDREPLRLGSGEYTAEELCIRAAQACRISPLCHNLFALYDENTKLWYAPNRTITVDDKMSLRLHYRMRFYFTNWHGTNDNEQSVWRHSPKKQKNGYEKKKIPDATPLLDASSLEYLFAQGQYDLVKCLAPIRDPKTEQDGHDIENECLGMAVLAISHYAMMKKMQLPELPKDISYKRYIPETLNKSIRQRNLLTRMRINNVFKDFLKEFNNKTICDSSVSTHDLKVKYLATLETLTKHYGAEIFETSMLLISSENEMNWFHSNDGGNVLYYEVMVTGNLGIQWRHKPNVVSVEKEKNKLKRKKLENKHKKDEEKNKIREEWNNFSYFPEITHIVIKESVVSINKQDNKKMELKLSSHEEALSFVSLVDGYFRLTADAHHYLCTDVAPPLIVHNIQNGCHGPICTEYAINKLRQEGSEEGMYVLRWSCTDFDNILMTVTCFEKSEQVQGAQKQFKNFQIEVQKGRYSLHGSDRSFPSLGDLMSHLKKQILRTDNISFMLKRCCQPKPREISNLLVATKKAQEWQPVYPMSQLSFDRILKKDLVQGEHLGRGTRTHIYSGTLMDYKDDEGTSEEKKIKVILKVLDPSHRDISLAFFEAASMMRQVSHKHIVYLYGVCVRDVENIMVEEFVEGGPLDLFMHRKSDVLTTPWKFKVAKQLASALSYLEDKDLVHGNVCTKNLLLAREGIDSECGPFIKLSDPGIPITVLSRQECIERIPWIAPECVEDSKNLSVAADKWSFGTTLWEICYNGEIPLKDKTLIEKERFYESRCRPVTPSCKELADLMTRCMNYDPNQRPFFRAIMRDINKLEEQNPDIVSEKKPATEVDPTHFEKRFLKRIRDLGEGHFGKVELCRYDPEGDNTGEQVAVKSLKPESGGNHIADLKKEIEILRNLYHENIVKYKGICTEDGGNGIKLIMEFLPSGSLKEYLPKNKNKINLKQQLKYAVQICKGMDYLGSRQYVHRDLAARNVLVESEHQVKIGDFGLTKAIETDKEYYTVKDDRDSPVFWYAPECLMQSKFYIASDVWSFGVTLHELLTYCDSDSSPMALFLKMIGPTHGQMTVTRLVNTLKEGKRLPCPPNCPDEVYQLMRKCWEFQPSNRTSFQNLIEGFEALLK
Chain of Serine/threonine-protein kinase LATS1 (Homo sapiens) (O95835 whole entry, the tested form may be a part, canonical isoform): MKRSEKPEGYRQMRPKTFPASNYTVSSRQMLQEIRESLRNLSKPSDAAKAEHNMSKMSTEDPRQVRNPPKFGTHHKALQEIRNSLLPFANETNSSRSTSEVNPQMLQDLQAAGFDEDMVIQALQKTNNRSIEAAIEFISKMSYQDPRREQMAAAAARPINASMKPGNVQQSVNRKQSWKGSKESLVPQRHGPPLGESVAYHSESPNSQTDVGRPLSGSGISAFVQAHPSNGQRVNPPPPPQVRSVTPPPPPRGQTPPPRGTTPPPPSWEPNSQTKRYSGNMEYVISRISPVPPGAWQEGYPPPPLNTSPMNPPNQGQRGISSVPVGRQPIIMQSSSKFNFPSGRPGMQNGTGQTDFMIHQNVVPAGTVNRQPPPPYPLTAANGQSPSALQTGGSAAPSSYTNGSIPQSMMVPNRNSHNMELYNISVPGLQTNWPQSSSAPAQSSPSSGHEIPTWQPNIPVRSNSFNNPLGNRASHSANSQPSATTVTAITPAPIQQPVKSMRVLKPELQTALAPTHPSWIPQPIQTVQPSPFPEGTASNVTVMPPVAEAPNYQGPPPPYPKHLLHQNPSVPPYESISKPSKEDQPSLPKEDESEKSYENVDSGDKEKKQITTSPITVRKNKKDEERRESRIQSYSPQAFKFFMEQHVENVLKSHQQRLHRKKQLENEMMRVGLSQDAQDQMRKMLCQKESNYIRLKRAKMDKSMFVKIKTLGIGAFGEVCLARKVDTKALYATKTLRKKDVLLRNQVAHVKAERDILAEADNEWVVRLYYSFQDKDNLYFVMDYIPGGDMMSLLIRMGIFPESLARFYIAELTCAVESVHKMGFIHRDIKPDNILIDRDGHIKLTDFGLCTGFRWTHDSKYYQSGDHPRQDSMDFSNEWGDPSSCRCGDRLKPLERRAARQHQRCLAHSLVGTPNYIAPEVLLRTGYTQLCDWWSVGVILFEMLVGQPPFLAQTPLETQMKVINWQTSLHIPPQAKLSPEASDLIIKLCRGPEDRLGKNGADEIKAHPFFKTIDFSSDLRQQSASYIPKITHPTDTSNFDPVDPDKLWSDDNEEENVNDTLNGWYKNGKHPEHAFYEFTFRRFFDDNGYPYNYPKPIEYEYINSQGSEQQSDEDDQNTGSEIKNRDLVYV
Chain of Serine/threonine-protein kinase DCLK3 (Homo sapiens) (Q9C098 whole entry, the tested form may be a part): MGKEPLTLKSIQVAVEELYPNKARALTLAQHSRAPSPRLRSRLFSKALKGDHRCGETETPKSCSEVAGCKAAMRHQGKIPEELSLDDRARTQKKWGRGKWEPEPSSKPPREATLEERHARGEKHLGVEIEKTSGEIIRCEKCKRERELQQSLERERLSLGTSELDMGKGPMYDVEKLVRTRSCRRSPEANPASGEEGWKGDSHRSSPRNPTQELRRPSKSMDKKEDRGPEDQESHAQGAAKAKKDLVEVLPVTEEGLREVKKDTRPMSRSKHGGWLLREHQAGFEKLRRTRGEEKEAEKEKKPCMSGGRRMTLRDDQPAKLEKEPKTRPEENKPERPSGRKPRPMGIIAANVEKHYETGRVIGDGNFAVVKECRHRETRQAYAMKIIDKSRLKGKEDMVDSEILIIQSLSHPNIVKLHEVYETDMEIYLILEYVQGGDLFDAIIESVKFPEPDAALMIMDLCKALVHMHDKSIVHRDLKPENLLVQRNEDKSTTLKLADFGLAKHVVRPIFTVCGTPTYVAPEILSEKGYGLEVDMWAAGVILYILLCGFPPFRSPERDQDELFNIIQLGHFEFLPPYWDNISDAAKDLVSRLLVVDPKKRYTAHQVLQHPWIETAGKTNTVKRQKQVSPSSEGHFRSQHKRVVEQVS
Chain of Tyrosine-protein kinase Mer (Homo sapiens) (Q12866 whole entry, the tested form may be a part): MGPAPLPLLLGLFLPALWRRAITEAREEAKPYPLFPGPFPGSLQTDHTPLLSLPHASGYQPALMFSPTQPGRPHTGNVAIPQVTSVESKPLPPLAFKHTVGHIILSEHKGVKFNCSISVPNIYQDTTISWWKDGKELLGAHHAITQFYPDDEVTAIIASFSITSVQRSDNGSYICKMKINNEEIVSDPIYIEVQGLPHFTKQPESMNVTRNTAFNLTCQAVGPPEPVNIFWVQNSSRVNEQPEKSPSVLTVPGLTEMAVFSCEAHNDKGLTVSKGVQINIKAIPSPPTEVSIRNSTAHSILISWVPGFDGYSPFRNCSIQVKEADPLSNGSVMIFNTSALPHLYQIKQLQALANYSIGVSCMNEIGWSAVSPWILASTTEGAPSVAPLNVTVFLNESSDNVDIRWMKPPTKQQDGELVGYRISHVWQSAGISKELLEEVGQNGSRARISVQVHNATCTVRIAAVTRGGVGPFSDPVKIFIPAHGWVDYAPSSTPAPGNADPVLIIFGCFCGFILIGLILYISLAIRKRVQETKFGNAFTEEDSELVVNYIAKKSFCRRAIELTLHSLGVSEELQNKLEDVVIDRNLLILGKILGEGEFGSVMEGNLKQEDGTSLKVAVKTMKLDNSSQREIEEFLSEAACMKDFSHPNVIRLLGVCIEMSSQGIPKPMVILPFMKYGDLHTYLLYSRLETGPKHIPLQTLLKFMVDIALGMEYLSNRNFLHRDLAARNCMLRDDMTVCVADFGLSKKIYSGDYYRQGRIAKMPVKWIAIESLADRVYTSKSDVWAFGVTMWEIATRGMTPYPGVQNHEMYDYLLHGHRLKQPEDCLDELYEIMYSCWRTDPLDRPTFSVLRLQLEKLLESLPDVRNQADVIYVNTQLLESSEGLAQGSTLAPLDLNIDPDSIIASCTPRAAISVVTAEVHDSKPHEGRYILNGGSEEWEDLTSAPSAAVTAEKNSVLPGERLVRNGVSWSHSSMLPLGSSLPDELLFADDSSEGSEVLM
Chain of Hormonally up-regulated neu tumor-associated kinase (Homo sapiens) (P57058 whole entry, the tested form may be a part): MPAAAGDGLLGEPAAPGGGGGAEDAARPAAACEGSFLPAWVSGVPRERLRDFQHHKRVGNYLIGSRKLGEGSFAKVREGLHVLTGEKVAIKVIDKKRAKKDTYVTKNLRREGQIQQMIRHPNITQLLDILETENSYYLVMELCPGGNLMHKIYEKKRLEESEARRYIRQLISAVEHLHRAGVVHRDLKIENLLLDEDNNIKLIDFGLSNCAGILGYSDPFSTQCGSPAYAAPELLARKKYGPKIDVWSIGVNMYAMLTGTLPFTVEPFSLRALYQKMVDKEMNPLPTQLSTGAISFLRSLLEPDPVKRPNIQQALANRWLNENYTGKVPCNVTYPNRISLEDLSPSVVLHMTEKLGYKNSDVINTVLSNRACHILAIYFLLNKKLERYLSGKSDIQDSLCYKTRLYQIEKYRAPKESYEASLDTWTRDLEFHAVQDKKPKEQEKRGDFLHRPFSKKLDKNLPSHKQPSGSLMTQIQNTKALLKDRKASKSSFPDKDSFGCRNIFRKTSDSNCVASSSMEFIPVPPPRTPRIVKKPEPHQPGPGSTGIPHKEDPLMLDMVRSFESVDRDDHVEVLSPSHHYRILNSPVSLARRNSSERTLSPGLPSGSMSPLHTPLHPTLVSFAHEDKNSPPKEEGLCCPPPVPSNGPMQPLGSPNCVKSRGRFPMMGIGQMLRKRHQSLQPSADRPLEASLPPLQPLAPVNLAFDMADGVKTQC
Chain of Dual specificity mitogen-activated protein kinase kinase 7 (Homo sapiens) (O14733 whole entry, the tested form may be a part): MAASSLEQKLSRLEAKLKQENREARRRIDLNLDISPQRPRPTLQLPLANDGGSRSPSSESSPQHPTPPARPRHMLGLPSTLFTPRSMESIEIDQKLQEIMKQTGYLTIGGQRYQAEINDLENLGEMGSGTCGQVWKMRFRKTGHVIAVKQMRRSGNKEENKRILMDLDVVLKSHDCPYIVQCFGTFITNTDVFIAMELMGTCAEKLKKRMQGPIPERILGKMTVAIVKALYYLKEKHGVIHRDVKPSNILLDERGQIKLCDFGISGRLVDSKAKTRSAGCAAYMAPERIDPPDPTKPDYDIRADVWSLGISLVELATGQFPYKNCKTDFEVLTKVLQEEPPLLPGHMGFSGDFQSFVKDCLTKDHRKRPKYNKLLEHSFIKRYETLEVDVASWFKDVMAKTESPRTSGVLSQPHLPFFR

## COCCN[C@H]1CC[C@H](Nc2cc(-c3csc(NCC4(C#N)CCOCC4)n3)c(Cl)cn2)CC1
[1]
  Tmax: 1.33 h
[2]
  AUC(0-t): 393 ng·h/mL
[3]
  Activity: 89%
[4]
  Activity: 100%
[5]
  Activity: 96%
[6]
  Activity: 96%
[7]
  half-life: 20.4 h
[8]
  clearance: 75.8 mL/min/kg
[9]
  Activity: 100%
COLO 205
  GI50: 14 nM
[10]
  Activity: 81%
[11]
  clearance: 123 mL/min/kg
[12]
  MRT inf: 20.4 h
[13]
  Activity: 94%
[14]
  Activity: 100%
[15]
  Activity: 92%
[16]
  Activity: 87%
[17]
  Activity: 85%
[18]
  MRT inf: 29.2 h
[19]
  Activity: 97%
[20]
  Activity: 99%
[21]
  Activity: 87%
Canis familiaris
  AUC: 16735.55 ng·h/mL
